Experiment [1] concerns Mus musculus. Nature of the experiment: Reduction of body weight in C57BL/6J mouse diet-induced obesity model at 3 mg, ip dosed 3 times per week for 28 days by chronic weight loss study. Format: functional, organism-based. Summed up: (§1)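 Male C57BL/6J mice (8 weeks at start, 18−20 g) kept on high-fat diet (60% fat) for 12 weeks, then randomised by body weight to groups of n = 8−9. Dosed ip Monday/Wednesday/Friday for 28 days with 0, 0.3, 1 or 3 mg in 1% DMSO/20% PEG400/saline, pH 7.4. Body weight recorded daily; a standard-chow group (n = 8) served as reference.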

Experiment [2] addresses T1, Glucagon-like peptide 1 receptor (Rattus norvegicus) (UniProt P32301).
T1 sequence (whole entry): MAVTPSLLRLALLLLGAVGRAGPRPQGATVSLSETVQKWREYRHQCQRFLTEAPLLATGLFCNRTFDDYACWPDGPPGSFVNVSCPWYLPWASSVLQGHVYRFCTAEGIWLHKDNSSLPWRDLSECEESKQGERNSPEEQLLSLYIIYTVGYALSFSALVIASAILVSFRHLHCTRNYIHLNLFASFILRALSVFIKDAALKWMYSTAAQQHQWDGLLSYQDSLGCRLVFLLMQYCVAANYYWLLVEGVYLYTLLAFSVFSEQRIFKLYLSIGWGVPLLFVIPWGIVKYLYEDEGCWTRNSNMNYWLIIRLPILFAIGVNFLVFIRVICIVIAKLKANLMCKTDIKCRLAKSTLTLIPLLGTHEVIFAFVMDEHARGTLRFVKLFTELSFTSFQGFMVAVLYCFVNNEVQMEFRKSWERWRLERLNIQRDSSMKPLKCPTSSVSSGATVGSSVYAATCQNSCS
Nature of the experiment: Inhibition of [125I]Exendin (9-39) binding to rat GLP1R expressed in HEK293 cells. It counts as cell-based. The arrangement: concentration or dose not given beside the values. Conditions: concentration not given here. Summed up: (§2)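 Membranes (17 μg protein) from HEK293 cells stably expressing rat GLP-1R were preincubated 5 h at 4 °C with FlashBlue beads (150 μg). Then 40 pM [125I]GLP-1(7−36) amide or [125I]Exendin(9−39) was added with aprotinin 2 μg/mL, leupeptin 100 μM and test compound at varied concentrations. Incubated overnight at 4 °C, then bound radioactivity counted. Mean ± SEM of two independent experiments.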

The target in experiment [3] is T1, Glucagon-like peptide 1 receptor (Rattus norvegicus). Nature of the experiment: Agonist activity at rat GLP1R expressed in HEK293 cells assessed as stimulation of cAMP levels incubated for 6 hrs by multiple response element/cAMP response element (MRE/CRE)-driven reporter gene assay relative to 10 nM GLP1. It counts as functional, cell-based. The method in brief:
(§3)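 Stable HEK293 line co-expressing rat GLP-1R (pCMV-Tag2B) and a luciferase reporter with 3× MRE plus 1× CRE, seeded at 40000 cells/well and cultured overnight. Compounds in DMSO or GLP-1(7−37) were added for 6 h, then cells were lysed and luciferase read (Steady-Glo). The 10 nM GLP-1 maximum was taken as 100%. Mean ± SEM of two independent experiments; some values come from a single run.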

In experiment [4] the target is T2, Glucagon-like peptide 2 receptor (Homo sapiens) (UniProt O95838).
T2 sequence (whole entry): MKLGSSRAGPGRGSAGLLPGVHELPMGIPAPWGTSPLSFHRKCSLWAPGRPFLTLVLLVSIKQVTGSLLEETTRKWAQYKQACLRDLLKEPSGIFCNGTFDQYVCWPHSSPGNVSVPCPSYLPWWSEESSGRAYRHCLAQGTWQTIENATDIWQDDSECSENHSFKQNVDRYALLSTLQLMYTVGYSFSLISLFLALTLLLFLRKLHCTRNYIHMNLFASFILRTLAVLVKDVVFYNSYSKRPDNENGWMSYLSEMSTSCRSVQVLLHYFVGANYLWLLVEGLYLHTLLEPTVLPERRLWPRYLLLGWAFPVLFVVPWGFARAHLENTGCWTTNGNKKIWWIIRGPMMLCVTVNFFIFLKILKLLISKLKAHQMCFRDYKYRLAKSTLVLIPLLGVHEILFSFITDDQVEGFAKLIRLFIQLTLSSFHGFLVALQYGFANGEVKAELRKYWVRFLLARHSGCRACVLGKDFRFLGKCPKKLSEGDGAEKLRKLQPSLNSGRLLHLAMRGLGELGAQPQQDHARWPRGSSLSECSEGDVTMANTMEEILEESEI
Nature of the experiment: Agonist activity at human GLP2R expressed in HEK293 cells assessed as stimulation of cAMP levels incubated for 6 hrs by multiple response element/cAMP response element (MRE/CRE)-driven reporter gene assay. It counts as functional, cell-based. Summed up: (§4)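 HEK293 cells transiently cotransfected with human GLP-2 receptor or glucagon receptor expression vector plus a luciferase reporter carrying three copies of multiple response element and one cAMP response element. Luciferase activity at different compound concentrations was expressed relative to the respective native peptide (GLP-2 or glucagon, 100%). Mean ± SEM of triplicate experiments.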

Experiment [5] addresses T1, Glucagon-like peptide 1 receptor (Rattus norvegicus). Nature of the experiment: Inhibition of [125I]GLP1 (7-36) amide binding to rat GLP1R expressed in HEK293 cells relative to untreated control. It counts as cell-based. The conditions noted are these: concentration not given here. The arrangement: concentration or dose not given beside the values. Summed up: as §2
In experiment [6] the target is Glucagon receptor (Homo sapiens) (UniProt P47871). Nature of the experiment: Agonist activity at human glucagon receptor expressed in HEK293 cells assessed as stimulation of cAMP levels incubated for 6 hrs by multiple response element/cAMP response element (MRE/CRE)-driven reporter gene assay. It counts as functional, cell-based. Summed up: as §4
For experiment [7], the target named is T3, Glucagon-like peptide 1 receptor (Rattus norvegicus, UniProt P32301).
T3 sequence (P32301 whole entry): T1 sequence (whole entry)
In words: Inhibition of [125I]GLP1 (7-36) amide binding to rat GLP1R expressed in HEK293 cells. Format: cell-based. The method in brief: as §2

The subject of experiment [8] is Mus musculus. Nature of the experiment: Inhibition of acute food intake in intraperitoneally dosed C57BL/6J mouse measured 6 hrs post dose. Format: functional, organism-based. Summed up:
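Male C57BL/6J mice (6 weeks, 18−20 g) fasted overnight and given a single ip dose of 0.1, 0.3, 1 or 3 mg or vehicle (1% DMSO, 20% PEG400 in saline). Mice housed singly with a preweighed food pellet, reweighed every 15 or 30 min for 6 h to give cumulative intake. n ≥ 6 per group; mean ± SEM.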

Experiment [9] relates to Mus musculus. Nature of the experiment: Reduction of body weight in C57BL/6J mouse diet-induced obesity model dosed intraperitoneally 3 times per week for 28 days by chronic weight loss study. It counts as functional, organism-based. The method in brief: as §1
Experiment [10] has as its target T3, Glucagon-like peptide 1 receptor. Nature of the experiment: Agonist activity at rat GLP1R expressed in HEK293 cells assessed as stimulation of cAMP levels incubated for 6 hrs by multiple response element/cAMP response element (MRE/CRE)-driven reporter gene assay. Format: functional, cell-based. The method in brief: as §3

Activity calls are given as the source filed them. No cut-off for these calls is given here.

2 molecules from ChEMBL document CHEMBL2157924, “Cyclobutane derivatives as novel nonpeptidic small molecule agonists of glucagon-like peptide-1 receptor” (J Med Chem, 2012) can be followed below.

Glucagon receptor (Homo sapiens), sequence (P47871 whole entry): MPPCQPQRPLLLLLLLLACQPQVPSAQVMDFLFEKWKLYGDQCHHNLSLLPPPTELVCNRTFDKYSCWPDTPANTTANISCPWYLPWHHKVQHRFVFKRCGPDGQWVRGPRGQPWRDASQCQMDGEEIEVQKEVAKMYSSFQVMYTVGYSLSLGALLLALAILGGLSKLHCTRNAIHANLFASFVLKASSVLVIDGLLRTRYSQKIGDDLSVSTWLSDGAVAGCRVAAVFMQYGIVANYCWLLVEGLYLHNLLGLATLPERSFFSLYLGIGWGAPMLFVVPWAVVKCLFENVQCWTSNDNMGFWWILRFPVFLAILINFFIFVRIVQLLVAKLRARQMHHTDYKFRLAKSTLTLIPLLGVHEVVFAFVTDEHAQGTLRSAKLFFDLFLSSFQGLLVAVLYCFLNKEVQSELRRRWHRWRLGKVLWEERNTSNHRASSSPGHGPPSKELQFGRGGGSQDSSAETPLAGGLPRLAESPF

For `COc1cc([C@H]2[C@](NC(=O)c3ccc(NC(=O)OC(C)(C)C)cc3)(C(=O)O)[C@@H](c3ccc(OC(=O)c4cccs4)c(OC)c3)[C@]2(NC(=O)c2ccc(NC(=O)OC(C)(C)C)cc2)C(=O)O)ccc1OC(=O)c1cccs1` (stereo in doubt; 3), the result in the experiment with Mus musculus [1] was Active. For the same molecule, the inhibition in experiment [2] is 63.1%; in experiment [5], 87.2%. Further, in [3], the Efficacy worked out at 96.7%. The result in [4] and in experiment [6] was inactive.
Turning to `COc1cc([C@H]2[C@](NC(=O)c3ccc(NC(=O)C(C)C)cc3)(C(=O)O)[C@@H](c3ccc(OC(=O)c4cccs4)c(OC)c3)[C@]2(NC(=O)c2ccc(NC(=O)C(C)C)cc2)C(=O)O)ccc1OC(=O)c1cccs1`, in [7], the concentration for half-maximal inhibition (IC50) came to 300 nM. In addition, the inhibition in experiment [2] stood at 49.7%; in [5] it was 58.2%. Besides, the inhibition entry in the experiment on Mus musculus [8] was “Active”. Also, the Activity result in the experiment with Mus musculus [9] was “Dose-dependent effect”. The Efficacy in [3] is 73.6%. The concentration giving a half-maximal response (EC50) in [10] amounted to 203 nM.
